LANA-H2A inh: blocks KSHV LANA binding to histone H2A/H2B. inhibition, % (concentration not given with the values). cell-free LANA-H2A/H2B peptide, fluorescence polarization. Q9QR71. hit rate 0.6% among 320,000; in the data active means inhibition mostly above about 10%, no sharp cut-off; inactive means mostly below about 6.7%
TAAR1 agonist: human TAAR1 agonism; AID 624467; Q96RJ0; activation, % at 3 µM; hit rate 0.99% among 360,000; CHO RD-HGA16 TAAR1, Fluo-8 calcium fluorescence; vehicle wells 0%, saturating PEA agonist 100%;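 active means activation above the mean activation of all test compounds in the run plus 3 SD, cut at about 38% in these data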
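System: CHO-derived RD-HGA16 cells with stable Gα16 and human TAAR1. Times: 17-24 h plating, Fluo-8 75 min 37 °C, 30 min RT. Measured by: calcium-sensitive Fluo-8 signal, excitation 470-495, emission 515-575 nm. Read-out basis: % activation relative to PEA EC100 response. Control set: DMSO and PEA EC100. Repeats: no replicates (n 1).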
TRPML3 ag: agonists of human TRPML3 channel. Q8TDD5. HEK293 TRPML3-YFP, Fluo-8 calcium fluorescence; 100% = the carbachol control signal. activation, % at 3 µM. hit rate 0.29% among 220,000. AID 1448;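 active means activation above its plate's cutoff, the mean activation of the plate's test wells plus 3 SD, cut at about 12% in these data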
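Test system: TRPML3-YFP stable HEK293 cells. Doses: single point at 3 µM. Incubation: dye loading 1 h 37 °C then 30 min ambient, 125 s read. Signal: Fluo-8 calcium dye fluorescence, ex 470-495, em 515-575 nm. Measure: percent activation from peak-to-basal fluorescence ratio, scaled between DMSO and carbachol.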
TAAR1 antag: human TAAR1 antagonism; Q96RJ0; CHO RD-HGA16 TAAR1, Fluo-8 calcium fluorescence, antagonist; inhibition, % at 3 µM; hit rate 1.5% among 360,000; AID 624466;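 active means inhibition above a per-plate cutoff, the mean inhibition of test compounds on that plate plus 3 SD, cut at about 49% in these data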
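Material: CHO RD-HGA16 cells bearing hTAAR1; compound dosing: one-point dosing, 3 µM nominal final; schedule: dye loading 75 min at 37 °C, then 30 min room temperature; measured by: calcium fluorescence with Fluo-8; control set: vehicle and agonist controls; replication: n of 1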
TRPN1 ag: activates the zebrafish TRPN1 channel; HEK293 zebrafish TRPN1-YFP, Fluo-8 calcium fluorescence; 100% = response to 87 µM carbachol; hit rate 0.18% among 220,000; activation, % at 3 µM; AID 1424;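 active means activation above its plate's cutoff, the mean activation of test wells on that plate plus 3 SD, cut at about 19% in these data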
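Material: zebrafish TRPN1-YFP in HEK293 cells; Doses: single test compound dose, 3 µM nominal, 0.3% DMSO; Timing: dye loading 1 h at 37 °C, then 30 min room temperature; Technique: intracellular calcium fluorescence with Fluo-8; Benchmarks: high carbachol 87 µM, low DMSO alone.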
GPR7 antag: antagonists of human GPR7 (neuropeptides B/W receptor 1); P48145; inhibition, % at 4.4 µM; hit rate 1.1% among 290,000; GPR7-expressing cells, fluorescence antagonist assay; AID 1861; in the data active means inhibition above about 16%, passing the limit was not always enough;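 further: cells stimulated with the agonist NPW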
TAAR1 nonsel count: nonselective antagonist in TAAR1 antagonist counter-screen; hit rate 77% among 2,400; AID 651780; inhibition, % at 3 µM; shares compounds with TAAR1 antag; counterscreen cell line, calcium fluorescence, antagonist mode; in the data active means inhibition above about 22%;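 further: CHO-Ga16 host cells stimulated with ATP at an EC80 level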
TAAR1 ant conf: confirmation of human TAAR1 antagonists. inhibition, % at 3 µM. hit rate 40% among 2,400. TAAR1-expressing cells, fluorescence antagonist read-out. shares compounds with TAAR1 antag. AID 651785; in the data active means inhibition above about 49%;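 further: CHO-Ga16 host cells challenged with agonist PEA near its EC80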
Ga16 nonsel ag: nonselective Ga16 agonism, counter-screen; hit rate 18% among 2,400; Ga16-expressing cells, calcium fluorescence, agonist counterscreen; shares compounds with TAAR1 antag; activation, % at 3 µM; in the data active means activation above about 12%
TAAR1 ag count: activates human TAAR1 in antagonist counter-screen; hit rate 2% among 2,400; activation, % at 3 µM; shares compounds with TAAR1 antag; hTAAR1 cell line, fluorescence activation, agonist mode; in the data active means activation above about 37%;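 further: CHO cells stably expressing TAAR1 with calcium dye readout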
Hits are given with their value; - = inactive; . = not tested or not shown. In the library only some 3.4% were active in any assay of this set; here they are far more common.

SMILES | LANA-H2A inh | TAAR1 agonist | TRPML3 ag | TAAR1 antag | TRPN1 ag | GPR7 antag | TAAR1 nonsel count | TAAR1 ant conf | Ga16 nonsel ag | TAAR1 ag count
O=C(Oc1ccc(/C=N/NC(=O)c2ccccc2O)cc1)c1ccccc1 | - | - | - | 74 | - | - | 38 | 68 | - | -
COc1ccccc1Nc1cc(C(=O)NCc2cccnc2)c2ccccc2n1 | - | - | - | - | - | - | . | . | . | .
Cc1ccc(C(C)C)c(OCc2ccc(C(=O)N/N=C/c3cccc(O)c3O)cc2)c1 | - | - | - | 77 | - | - | 47 | 80 | - | -
CCOc1cc(/C=N/NC(=O)c2ccncc2)ccc1OC(=O)c1ccco1 | - | - | . | - | . | - | . | . | . | .
CC(C)(C)c1nnc(N/N=C/c2ccccc2O)n(N)c1=O | - | - | - | 59 | - | - | 42 | 64 | 19 | -
CC1CCCCC12NC(=O)N(CC(=O)OCC(=O)Nc1ccc(F)cc1[N+](=O)[O-])C2=O (centres undefined) | - | - | . | 76 | . | . | 32 | 53 | - | -
COc1ccc(S(=O)(=O)Nc2c(NC3CCCCC3)c3ccccc3oc2=O)cc1OC | - | - | . | 51 | . | - | - | - | - | -
CCc1ccc(S(=O)(=O)Nc2ccc(O)c3c(=O)cc(-c4ccccc4Cl)oc23)cc1 | - | - | . | 60.6 | . | . | - | - | - | -
CC(=O)N1CCCC(C)(C(=O)Nc2cccc(OC(C)C)c2)C1 (centres undefined) | . | - | . | - | . | . | . | . | . | .
C=CCN1C(=O)c2n[nH]c(COC)c2C1c1ccc(F)cc1 (centres undefined) | . | - | . | - | . | . | . | . | . | .
COc1ccc2c(c1)c(CCN1C(=O)c3ccccc3C1=O)cn2C(=O)c1ccco1 | - | - | - | 57 | - | - | - | - | - | -
CSCCNC(=O)C1(C)CCN1C(=O)CCc1ccccc1 (centres undefined) | . | - | . | - | . | . | . | . | . | .
O=C(N/N=C/c1ccc2cccc(OCc3ccccc3)c2n1)c1ccc(Br)cc1 | - | - | - | 62 | - | - | - | - | - | -
O=[N+]([O-])c1ccc(COc2cccc(CO)c2)cc1 | . | - | . | - | . | . | . | . | . | .
CCOC(=O)c1ccccc1NC(=O)COC(=O)c1cc([N+](=O)[O-])ccc1N1CCOCC1 | - | - | . | 59 | . | . | 27 | - | - | -
COc1ccc(F)c(CN2CCC(CO)(Cc3cccc(C(F)(F)F)c3)CC2)c1 | - | - | - | - | - | - | . | . | . | .
COc1ccc(C(=O)N/N=C/c2ccc3cccc(OCc4ccccc4)c3n2)cc1 | - | - | - | 60 | - | - | 27 | 53 | - | -
CC(C)(C)c1cc(C(=O)N/N=C/c2ccc(-c3ccccc3[N+](=O)[O-])o2)n[nH]1 | - | - | . | 63.2 | . | - | 26.9 | 53.5 | - | -
Cc1ccc2nc(-c3ccncc3)cc(C(=O)N3CCOCC3)c2c1 | - | . | . | . | . | - | . | . | . | .
COC(=O)[C@]12CCCCC=C1N(Cc1cccc3ccccc13)C(=O)[C@H](CC(=O)NCc1ccccc1)C2 | . | - | . | - | . | . | . | . | . | .
CCCCOCCCNC(=O)C[C@@H]1C[C@@]2(C(=O)OCC)CCCC=C2N(Cc2ccc3c(c2)OCO3)C1=O | . | - | . | - | . | . | . | . | . | .
COc1cccc(C(=O)N[C@H](C(=O)N2CCC[C@H]2C(=O)NC2CCCC2)c2ccccc2)c1 | . | - | . | - | . | . | . | . | . | .
COC(=O)CSc1nc2ccc(NC(=O)c3ccccc3C(=O)N3CCOCC3)cc2s1 | - | - | - | 54.8 | - | - | 24.4 | 50.3 | - | -
COC(=O)[C@]12C[C@H](CC(=O)NCCCN3CCCC3=O)C(=O)N(Cc3ccc4c(c3)OCO4)C1=C[C@H](COCc1ccccc1)O[C@@H]2C | . | - | . | - | . | . | . | . | . | .
